Screens from PubChem.
Most compounds without a hit are left out; they make up all but 3.4% or so of the library.
Cl transport mod – modulates chloride dependent transport by human KCC2 | B-score of Tl+ flux slope (higher = more flux/activation; lower = inhibition) at 10 µM | Q9H2X9 | 190,000 compounds, 2.2% hits | KCC2 cells, thallium flux FluoZin-2 fluorescence;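 active = thallium flux slope and its plate-corrected score both differing from the plate sample mean at a set confidence after two filtering rounds, in either direction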;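 note: slope of fluorescence scaled to starting intensity during 10 to 20 s after thallium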
ROMK mod – modulators of human ROMK potassium channel; 130,000 compounds, 2% hits; P48048; Tet-inducible ROMK, thallium flux fluorescence; actives lie on both sides; B-score at 10 µM;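 active = signal ratio slope over the read window, or its plate-corrected B-score, at least 3 SD from the plate mean, either direction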;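 note: B-score of the F/F0 ratio slope over 7 to 12 s after thallium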
DTT redox prof – compounds producing H2O2 with reducing agent – biochemical, NIH compound library profiling, artefact control for MLSCN library redox annotation, primary screen; activation, % at 10 µM; 200,000 compounds, 0.03% hits; DTT-dependent redox cycling H2O2, phenol red/HRP absorbance; 100% = 100 µM peroxide control, 0% = buffer; AID 878;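 active = activation of at least 50% relative to the plate's high and low controls in the primary single-dose screen; inactive = activation below 50%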;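 note: compound incubated with DTT at 0.8 mM final as the reducing agent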
Mdm2 ligase inh – inhibitors of human Mdm2 E3 ubiquitin ligase; Q00987; cell-based MDM2 ubiquitination luciferase reporter, 2 h; 0 = plate control, 100 = twice control, blank-subtracted; signal enhancement, % at 5 µM; 210,000 compounds, 0.11% hits; AID 1230;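 active = signal enhancement of 30% or more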;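 note: luminescence tracks abundance of the self-degrading MDM2-luciferase fusion protein; higher signal means inhibition of MDM2 E3 ligase activity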
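Assay system: stable mammalian line carrying autodegrading MDM2–luciferase fusion reporter; amount: 2000 cells seeded into each well; buffer or medium: DMEM; benchmarks: plate control and blank wells; signal: luciferase luminescence; timing: 2 h compound exposure at 37 °C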
p97 inhibitor – blocks human p97 ATPase activity; inhibition, % at 8 µM; recombinant p97 ATPase, Kinase-Glo ATP luminescence, 3 h; P55072; AID 1481; 220,000 compounds, 0.42% hits; in the data active = inhibition above about 15%
Target sequence (P55072 whole entry, looked up): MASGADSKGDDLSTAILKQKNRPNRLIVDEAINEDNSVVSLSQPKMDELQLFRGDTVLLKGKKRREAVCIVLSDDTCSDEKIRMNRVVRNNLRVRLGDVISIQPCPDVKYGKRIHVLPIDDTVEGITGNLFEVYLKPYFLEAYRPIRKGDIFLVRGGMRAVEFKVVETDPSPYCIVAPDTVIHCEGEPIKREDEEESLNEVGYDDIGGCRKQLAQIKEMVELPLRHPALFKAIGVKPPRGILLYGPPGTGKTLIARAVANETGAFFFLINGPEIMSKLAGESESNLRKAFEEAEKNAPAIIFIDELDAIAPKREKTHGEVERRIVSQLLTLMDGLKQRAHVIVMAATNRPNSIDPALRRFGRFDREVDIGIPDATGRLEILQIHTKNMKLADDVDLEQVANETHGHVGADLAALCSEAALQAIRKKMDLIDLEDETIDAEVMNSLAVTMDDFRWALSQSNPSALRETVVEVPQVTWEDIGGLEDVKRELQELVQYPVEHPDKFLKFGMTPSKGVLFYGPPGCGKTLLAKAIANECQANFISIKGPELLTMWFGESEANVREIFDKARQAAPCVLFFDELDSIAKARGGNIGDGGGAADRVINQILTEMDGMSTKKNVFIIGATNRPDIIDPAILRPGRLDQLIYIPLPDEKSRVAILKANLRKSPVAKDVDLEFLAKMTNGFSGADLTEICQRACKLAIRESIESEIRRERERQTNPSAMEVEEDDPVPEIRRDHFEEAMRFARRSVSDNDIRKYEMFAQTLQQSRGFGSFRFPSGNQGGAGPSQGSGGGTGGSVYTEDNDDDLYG
PKD1 kinase inh – PKD1 (human) kinase inhibition; 200,000 compounds, 0.056% hits; inhibition, % (test concentration not listed); Q15139; AID 797; PKD1 kinase fluorescence polarization assay; in the data active = inhibition above about 50%
KCC2 secondary – confirmation of human KCC2 transport modulators. AID 1713. 3,700 compounds, 15% hits. shares compounds with Cl transport mod. normalised thallium flux (F/F0 slope) at 10 µM. HEK293-KCC2, thallium flux, FluoZin2 fluorescence; hits give high values;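 active = thallium flux slope above the same plate's solvent-only control mean plus 3 SD; inconclusive = the two replicate wells disagree; inactive = no significant difference from solvent-only control wells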
KCC2 bumet counter – thallium flux despite bumetanide block in KCC2 cells, secondary assay 3. shares compounds with Cl transport mod. HEK293-KCC2 + bumetanide/ouabain, thallium flux FluoZin2; hits give high values. normalized thallium flux at 10 µM. 3,700 compounds, 49% hits;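 active = thallium entry rate above the same plate's blocked-transporter control wells by more than 3 SD; inconclusive = the two repeat wells disagree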;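 note: raw slope of fluorescence over initial fluorescence between 10 and 20 s after thallium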
KCC2 secondary2 – confirmation of human KCC2 transport modulators | shares compounds with Cl transport mod | 3,700 compounds, 23% hits | normalized thallium flux at 10 µM | HEK293-KCC2, thallium flux FluoZin2 fluorescence; actives lie on both sides; F/F0 rise rate, 10–20 s post-thallium;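 active = thallium flux slope more than 3 SD above or below the plate's solvent-only control mean, mostly below; inconclusive = the two repeat wells disagreed; inactive = no significant shift from solvent-only controls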
HEK293 Tl flux – parental HEK flux effect, counter-screen. HEK293 parental cells, thallium flux FluoZin2, ouabain; baseline-ratio fluorescence slope, 10–20 s after thallium. AID 1716. thallium flux rate (normalised fluorescence) at 10 µM. 3,700 compounds, 46% hits. shares compounds with Cl transport mod;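 active = thallium flux rate significantly above the same plate's solvent-only control wells, beyond their mean plus 3 SD; inconclusive = the two replicate wells gave conflicting results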
KCC2 ouabain – KCC2 (human) modulation, ouabain retest; shares compounds with Cl transport mod; HEK293-KCC2, thallium flux FluoZin2 fluorescence; bidirectional: low = inhibitor, high = activator; raw Tl+ flux slope (below DMSO = inhibition, above = activation) at 10 µM; 3,700 compounds, 48% hits;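 active = thallium flux slope beyond 3 SD from same-plate DMSO control mean in most replicates, usually higher, sometimes lower; inconclusive = repeat tests gave conflicting results; inactive = no significant difference from controls in most replicates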;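 note: slope of initial-normalized fluorescence between seconds 10 and 20 after thallium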
HEK293 Tl flux2 – acts in parental HEK cells, second KCC2 counter-screen | shares compounds with Cl transport mod | HEK293 parental, thallium flux FluoZin-2 fluorescence slope | thallium flux slope at 10 µM | 3,700 compounds, 33% hits;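 active = thallium flux slope above the same plate's solvent-control mean plus 3 SD in both duplicate wells; inconclusive = duplicate wells that disagreed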;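 note: run without ouabain in cells lacking the KCC2 cotransporter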
Large screens that a line does not name were inactive (follow-up assays come after a bar, where shown).

O=C(Nc1nc2ccc(F)cc2s1)c1cccs1	none
O=c1oc2ccccc2c(NCc2cccc(F)c2)c1[N+](=O)[O-]	none (no result: Cl transport mod, ROMK mod) | KCC2 secondary inactive | KCC2 bumet counter inactive | KCC2 secondary2 inactive | HEK293 Tl flux inactive | KCC2 ouabain 0.022 | HEK293 Tl flux2 inactive
CC(C)Cn1c(=S)[nH]c2cc(Cl)ccc21	Cl transport mod 92 (no result: ROMK mod) | KCC2 secondary inconclusive | KCC2 bumet counter 0.097 | KCC2 secondary2 inconclusive | HEK293 Tl flux 0.083 | KCC2 ouabain 0.078 | HEK293 Tl flux2 0.063
CCc1ccc(-n2c(=O)c3c(C)c(C(=O)N(C)C)sc3n(CC(=O)NCc3ccco3)c2=O)cc1	Cl transport mod 3.8 | KCC2 secondary inactive | KCC2 bumet counter inactive | KCC2 secondary2 inactive | HEK293 Tl flux inactive | KCC2 ouabain inactive | HEK293 Tl flux2 inactive
CCCCN(CC)S(=O)(=O)c1ccc(C(=O)Nc2nnc(-c3cccs3)o2)cc1	Cl transport mod 22.5 | KCC2 secondary 0.016 | KCC2 bumet counter 0.0749 | KCC2 secondary2 inactive | HEK293 Tl flux 0.0361 | KCC2 ouabain 0.0504 | HEK293 Tl flux2 0.011
CCS(=O)(=O)c1ccc(N=Nc2ccc(O)c3ncccc23)c(OC)c1	none
O=C(NC(=S)Nn1cnc2c(cnn2-c2ccccc2)c1=O)c1ccc(Cl)cc1	none (no result: ROMK mod)
Cc1ccc(NC(=S)NNc2ccc([N+](=O)[O-])cc2S(=O)(=O)Nc2ccccc2C(=O)O)cc1C	Cl transport mod -6.1 | KCC2 secondary inactive | KCC2 bumet counter inactive | KCC2 secondary2 0.025 | HEK293 Tl flux inconclusive | KCC2 ouabain 0.012 | HEK293 Tl flux2 inconclusive
CCCN(CCC)CC(O)Cn1cc(/C=C/C(=O)c2ccccc2)c2ccccc21 (centres undefined)	none
CCC(Oc1ccccc1)C(=O)Nc1ncc([N+](=O)[O-])s1 (centres undefined)	Cl transport mod -2.8 | KCC2 secondary inactive | KCC2 bumet counter inconclusive | KCC2 secondary2 inactive | HEK293 Tl flux inactive | KCC2 ouabain 0.017 | HEK293 Tl flux2 inactive
CCOC(=O)C1=C(C)NC(=O)NC1c1ccc(OCC(N)=O)cc1 (centres undefined)	none
CCOC(=O)c1ccc(CNC(=O)CCC(=O)O)cc1	none (no result: Cl transport mod) | KCC2 secondary inactive | KCC2 bumet counter inactive | KCC2 secondary2 inactive | HEK293 Tl flux inactive | KCC2 ouabain inactive | HEK293 Tl flux2 inactive
COc1ccc(NC(=S)N/N=C/c2ccc(F)c(F)c2)cc1	none (no result: ROMK mod, DTT redox prof, Mdm2 ligase inh, PKD1 kinase inh)
Cc1cc(C)c2nncn2n1	none (no result: Cl transport mod, ROMK mod, DTT redox prof, Mdm2 ligase inh, PKD1 kinase inh)
O=C(NC(=S)Nc1ccc(Br)cn1)c1cncc(Br)c1	none
O=C(Nc1sc2c(c1C(=O)NCc1cccnc1)CCCC2)c1ccco1	none
Cc1cccc(-c2n[nH]c(=S)n2/N=C/c2cccs2)c1	Cl transport mod 41 (no result: DTT redox prof, PKD1 kinase inh) | KCC2 secondary 0.019 | KCC2 bumet counter 0.08 | KCC2 secondary2 inactive | HEK293 Tl flux 0.054 | KCC2 ouabain 0.054 | HEK293 Tl flux2 0.016
COc1ccc(N2CCN(C(=O)c3ccc(Oc4ccc(C(F)(F)F)cn4)cc3)CC2)cc1	none (no result: Cl transport mod, ROMK mod)
Cc1ccc(CCc2nnc(SCC(=O)Nc3cc(Cl)ccc3Cl)n2-c2ccccc2)o1	Cl transport mod -4.7 | KCC2 secondary inactive | KCC2 bumet counter inactive | KCC2 secondary2 inactive | HEK293 Tl flux inactive | KCC2 ouabain inactive | HEK293 Tl flux2 inactive
S=c1[nH]nc(-c2ccc(Br)cc2)n1Cc1ccccc1	Cl transport mod 24 | KCC2 secondary inactive | KCC2 bumet counter 0.027 | KCC2 secondary2 inactive | HEK293 Tl flux 0.026 | KCC2 ouabain 0.029 | HEK293 Tl flux2 inconclusive
Nc1nc(NCc2ccco2)nc(NC2CCCCC2)c1[N+](=O)[O-]	none (no result: ROMK mod, DTT redox prof, PKD1 kinase inh)
O=C(Nc1ccc(F)cc1F)c1cccn1-c1ncc(C(F)(F)F)cc1Cl	none (no result: Cl transport mod, ROMK mod)
O=C(N/N=C/c1ccc[nH]1)c1sc2ccccc2c1Cl	Cl transport mod 9.7 | KCC2 secondary 0.014 | KCC2 bumet counter 0.094 | KCC2 secondary2 inactive | HEK293 Tl flux 0.024 | KCC2 ouabain 0.05 | HEK293 Tl flux2 0.011
CNc1ccccc1C(C)(C)c1cc(-c2cccc(Br)c2)no1	none
C=CCNc1oc(Cc2cccc3ccccc23)nc1C#N	Cl transport mod -4.6 (no result: ROMK mod) | KCC2 secondary inactive | KCC2 bumet counter inactive | KCC2 secondary2 0.023 | HEK293 Tl flux inactive | KCC2 ouabain inconclusive | HEK293 Tl flux2 inactive
CC1=NN(c2ccccc2)C(=O)/C1=C\c1ccc(Br)s1	none
C=CCOc1c(Br)cc(/C=N/Nc2ccc(C(=O)O)cc2)cc1OCC	Cl transport mod -5.7 | KCC2 secondary inactive | KCC2 bumet counter 0.0058 | KCC2 secondary2 inactive | HEK293 Tl flux inactive | KCC2 ouabain inactive | HEK293 Tl flux2 inactive
COC(=O)c1[nH]c2ccc(C)cc2c1NS(=O)(=O)c1ccc(F)c(C)c1	Cl transport mod -2.9 (no result: ROMK mod) | KCC2 secondary inactive | KCC2 bumet counter inconclusive | KCC2 secondary2 inactive | HEK293 Tl flux inactive | KCC2 ouabain inactive | HEK293 Tl flux2 inactive
Cc1ccc(C)c(S(=O)(=O)N2CCC(c3nc4c(nnn4Cc4ccc(F)cc4)c(=O)[nH]3)CC2)c1	Cl transport mod -4.2 (no result: ROMK mod) | KCC2 secondary inactive | KCC2 bumet counter inactive | KCC2 secondary2 inactive | HEK293 Tl flux inactive | KCC2 ouabain 0.016 | HEK293 Tl flux2 inactive
O=C(Nc1nnc(C2=COCCO2)o1)c1ccc(Cl)cc1	Cl transport mod 8.5 (no result: ROMK mod) | KCC2 secondary inconclusive | KCC2 bumet counter 0.026 | KCC2 secondary2 inactive | HEK293 Tl flux 0.021 | KCC2 ouabain 0.032 | HEK293 Tl flux2 inconclusive
CCCCCCCC1(C)NC(=O)N(c2ccccc2)N1 (centres undefined)	none (no result: ROMK mod)
Cc1ccc(/C=C/C(=O)C2C(=O)c3ccccc3C2=O)cc1	none (no result: Cl transport mod, ROMK mod) | KCC2 secondary inactive | KCC2 bumet counter 0.067 | KCC2 secondary2 0.063 | HEK293 Tl flux 0.092 | KCC2 ouabain 0.072 | HEK293 Tl flux2 0.054
